Laboratory results published in ChEMBL document CHEMBL2331189, “Synthesis of tacrine-lophine hybrids via one-pot four component reaction and biological evaluation as acetyl- and butyrylcholinesterase inhibitors” (Eur J Med Chem, 2013).

Assays:
[1] = biological target: Cholinesterase (Homo sapiens, UniProt P06276); assay: Inhibition of BuChE in human plasma using butyrylthiocholine iodide as substrate by Ellman's colorimetric method
In short: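 The BuChE source is plasma from 5 healthy human volunteers (24–60 years, both sexes), centrifuged at 1000× g for 15 min at room temperature and stored at −20 °C. In 20 mM phosphate buffer pH 7.4, plasma was incubated 150 s with 0.8 mM butyrylthiocholine iodide and DTNB. Absorbance of the yellow anion was read at 415 nm. Protein was determined by Peterson-modified Lowry against BSA.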

[2] = Ratio of IC50 for BuChE in human plasma to IC50 for AChE in Wistar rat brain cortex; format: cell-free
[3] = biological target: T1, Acetylcholinesterase (Rattus norvegicus, UniProt P37136); assay: Inhibition of AChE in Wistar rat brain cortex using acetylthiocholine iodide as substrate by Ellman's colorimetric method
T1 sequence (P37136 whole entry): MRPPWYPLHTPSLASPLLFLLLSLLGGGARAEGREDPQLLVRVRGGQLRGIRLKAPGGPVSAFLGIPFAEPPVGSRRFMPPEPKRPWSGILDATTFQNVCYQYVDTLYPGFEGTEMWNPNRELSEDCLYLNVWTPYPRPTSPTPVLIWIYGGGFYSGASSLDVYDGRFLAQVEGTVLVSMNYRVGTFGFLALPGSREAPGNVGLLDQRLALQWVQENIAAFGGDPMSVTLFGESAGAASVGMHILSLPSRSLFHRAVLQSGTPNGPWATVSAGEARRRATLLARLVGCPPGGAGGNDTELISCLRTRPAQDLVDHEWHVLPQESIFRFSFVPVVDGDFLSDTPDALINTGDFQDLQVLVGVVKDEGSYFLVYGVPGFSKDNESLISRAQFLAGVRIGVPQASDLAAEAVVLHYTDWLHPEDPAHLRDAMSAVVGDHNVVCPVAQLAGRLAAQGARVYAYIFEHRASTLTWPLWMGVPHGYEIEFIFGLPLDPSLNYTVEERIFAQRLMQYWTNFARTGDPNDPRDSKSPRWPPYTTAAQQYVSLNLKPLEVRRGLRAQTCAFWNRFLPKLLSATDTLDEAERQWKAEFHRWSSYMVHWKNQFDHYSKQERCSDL
In short: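 Enzyme source is the cortex of adult male Wistar rats (2–3 months), dissected on ice and homogenized in cold 10 mM Tris-HCl pH 7.2 with 160 mM sucrose. The 10,000× g supernatant (10 min, 4 °C) was stored at −20 °C. The sample in 20 mM phosphate pH 7.4 was incubated 150 s with 0.8 mM acetylthiocholine iodide plus DTNB.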

Chain of Cholinesterase (P06276 whole entry): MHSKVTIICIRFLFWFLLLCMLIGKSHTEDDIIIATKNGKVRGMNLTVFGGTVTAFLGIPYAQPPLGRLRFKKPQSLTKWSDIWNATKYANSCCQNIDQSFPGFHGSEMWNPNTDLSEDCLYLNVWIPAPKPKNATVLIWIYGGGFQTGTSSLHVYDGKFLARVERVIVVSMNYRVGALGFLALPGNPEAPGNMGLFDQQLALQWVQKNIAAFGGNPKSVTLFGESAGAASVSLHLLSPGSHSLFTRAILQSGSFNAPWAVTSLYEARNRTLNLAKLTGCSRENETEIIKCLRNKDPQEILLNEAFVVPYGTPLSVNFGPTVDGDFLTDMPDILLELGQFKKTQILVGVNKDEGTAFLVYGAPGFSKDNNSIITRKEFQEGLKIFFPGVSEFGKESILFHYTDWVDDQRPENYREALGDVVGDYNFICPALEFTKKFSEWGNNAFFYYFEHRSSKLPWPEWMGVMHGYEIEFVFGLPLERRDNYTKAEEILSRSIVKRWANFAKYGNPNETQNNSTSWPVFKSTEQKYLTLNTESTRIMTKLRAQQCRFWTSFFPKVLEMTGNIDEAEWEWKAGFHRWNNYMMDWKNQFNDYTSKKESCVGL

| SMILES | IC50 ([1]; read-out: IC50) [nM] | Ratio IC50 [2] | IC50 ([3]; read-out: IC50) [nM] | IC50 [1] | IC50 [3] |
| --- | --- | --- | --- | --- | --- |
| COc1ccc(-c2nc(-c3ccccc3)c(-c3ccccc3)n2CCCCCCCNc2c3c(nc4ccccc24)CCCC3)cc1 | 61.7 | 0.9 | 68.7 |  |  |
| c1ccc(-c2nc(-c3ccccc3)n(CCCCCCn3c(-c4ccccc4)nc(-c4ccccc4)c3-c3ccccc3)c2-c2ccccc2)cc1 |  |  |  | Not Active | Not Active |
| Fc1ccc(-c2nc(-c3ccccc3)c(-c3ccccc3)n2CCCCCCCNc2c3c(nc4ccccc24)CCCC3)cc1 | 67.3 | 1.7 | 38.5 |  |  |
| c1ccc(-c2nc(-c3ccccc3)n(CCCCCCCCn3c(-c4ccccc4)nc(-c4ccccc4)c3-c3ccccc3)c2-c2ccccc2)cc1 |  |  | 42.5 | Not Active |  |
| N#Cc1ccc(-c2nc(-c3ccccc3)c(-c3ccccc3)n2CCCCCCCNc2c3c(nc4ccccc24)CCCC3)cc1 | 7.1 |  |  |  | Not Active |
| COc1ccc(-c2nc(-c3ccccc3)c(-c3ccccc3)n2CCCCCCNc2c3c(nc4ccccc24)CCCC3)cc1 | 36 |  |  |  | Not Active |
| O=[N+]([O-])c1ccc(-c2nc(-c3ccccc3)c(-c3ccccc3)n2CCCCCCCNc2c3c(nc4ccccc24)CCCC3)cc1 | 76.9 | 1 | 72.1 |  |  |
| O=[N+]([O-])c1ccc(-c2nc(-c3ccccc3)c(-c3ccccc3)n2CCCCCCCCNc2c3c(nc4ccccc24)CCCC3)cc1 | 120 |  |  |  | Not Active |
| COc1ccc(-c2nc(-c3ccccc3)c(-c3ccccc3)n2CCCCCCCCNc2c3c(nc4ccccc24)CCCC3)cc1 | 82.3 | 0.6 | 126 |  |  |
| Clc1ccc(-c2nc(-c3ccccc3)c(-c3ccccc3)n2CCCCCCNc2c3c(nc4ccccc24)CCCC3)cc1 | 29.3 |  |  |  | Not Active |
| Clc1ccc(-c2nc(-c3ccccc3)c(-c3ccccc3)n2CCCCCCCCNc2c3c(nc4ccccc24)CCCC3)cc1 | 109 | 18.5 | 5.87 |  |  |
| Clc1cccc(-c2nc(-c3ccccc3)c(-c3ccccc3)n2CCCCCCCCNc2c3c(nc4ccccc24)CCCC3)c1 |  |  |  | Not Active | Not Active |
| Fc1ccc(-c2nc(-c3ccccc3)c(-c3ccccc3)n2CCCCCCCCNc2c3c(nc4ccccc24)CCCC3)cc1 | 57.3 | 2.2 | 25.8 |  |  |
| N#Cc1ccc(-c2nc(-c3ccccc3)c(-c3ccccc3)n2CCCCCCNc2c3c(nc4ccccc24)CCCC3)cc1 | 29.6 |  |  |  | Not Active |
| c1ccc(-c2nc(-c3ccccc3)n(CCCCCCCn3c(-c4ccccc4)nc(-c4ccccc4)c3-c3ccccc3)c2-c2ccccc2)cc1 |  |  |  | Not Active | Not Active |
| Clc1cccc(-c2nc(-c3ccccc3)c(-c3ccccc3)n2CCCCCCCNc2c3c(nc4ccccc24)CCCC3)c1 |  |  |  | Not Active | Not Active |
| O=[N+]([O-])c1ccc(-c2nc(-c3ccccc3)c(-c3ccccc3)n2CCCCCCNc2c3c(nc4ccccc24)CCCC3)cc1 | 12.4 |  |  |  | Not Active |
| Fc1ccc(-c2nc(-c3ccccc3)c(-c3ccccc3)n2CCCCCCNc2c3c(nc4ccccc24)CCCC3)cc1 | 55.2 |  |  |  | Not Active |
| N#Cc1ccc(-c2nc(-c3ccccc3)c(-c3ccccc3)n2CCCCCCCCNc2c3c(nc4ccccc24)CCCC3)cc1 | 30.5 |  |  |  | Not Active |
| Clc1cccc(-c2nc(-c3ccccc3)c(-c3ccccc3)n2CCCCCCNc2c3c(nc4ccccc24)CCCC3)c1 | 34.8 |  |  |  | Not Active |
| c1ccc(-c2nc(-c3ccccc3)n(CCCCCCCCCCn3c(-c4ccccc4)nc(-c4ccccc4)c3-c3ccccc3)c2-c2ccccc2)cc1 |  |  |  | Not Active | Not Active |
| c1ccc(-c2nc(-c3ccccc3)n(CCCCCCCCCn3c(-c4ccccc4)nc(-c4ccccc4)c3-c3ccccc3)c2-c2ccccc2)cc1 |  |  |  | Not Active | Not Active |
| Clc1ccc(-c2nc(-c3ccccc3)c(-c3ccccc3)n2CCCCCCCNc2c3c(nc4ccccc24)CCCC3)cc1 | 37.6 | 0.6 | 59.8 |  |  |
| Clc1ccc(-c2nc(-c3ccccc3)c(-c3ccccc3)n2CCCCCCCCCNc2c3c(nc4ccccc24)CCCC3)cc1 |  |  |  | Not Active | Not Active |
| c1ccc(-c2nc(-c3ccccc3)n(CCCCCCNc3c4c(nc5ccccc35)CCCC4)c2-c2ccccc2)cc1 | 58 |  |  |  | Not Active |
| c1ccc(-c2nc(-c3ccccc3)n(CCCCCCCNc3c4c(nc5ccccc35)CCCC4)c2-c2ccccc2)cc1 | 92.4 | 1.1 | 80.7 |  |  |
| c1ccc(-c2nc(-c3ccccc3)n(CCCCCCCCNc3c4c(nc5ccccc35)CCCC4)c2-c2ccccc2)cc1 |  |  |  | Not Active | Not Active |
| c1ccc2c(NCCCCCCCNc3c4c(nc5ccccc35)CCCC4)c3c(nc2c1)CCCC3 | 9.03 |  |  |  |  |
| Clc1ccc(-c2nc(-c3ccccc3)c(-c3ccccc3)n2CCCCCCCCCCNc2c3c(nc4ccccc24)CCCC3)cc1 |  |  |  | Not Active | Not Active |
